Test results as given in ChEMBL document CHEMBL1139463, “SAR by MS: discovery of a new class of RNA-binding small molecules for the hepatitis C virus: internal ribosome entry site IIA subdomain” (J Med Chem, 2005).

Tests used:
[1] = Binding affinity to HCV 40-mer RNA by MS based binding assay; parameters: species or system Hepacivirus hominis
[2] = Binding affinity to HCV 29-mer 2A RNA by MS based binding assay; parameters: species or system Hepacivirus hominis
[3] = Cytotoxicity against Huh7 cells by MTT assay; format: cell-based, Huh-7; settings: human
Outline: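 Huh-7 cells; viability read by MTT; 50% cytotoxic concentration (CC50) reported.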

Hepatitis C virus = test: Reduction of HCV RNA levels by HCV replicon assay; format: functional, organism-based, Hepacivirus hominis
Outline: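 HCV replicon cells treated with compound; intracellular HCV RNA levels quantified by RT-PCR.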

| Compound | Kd [1] [nM] | Kd [2] [µM] | CC50 [3] [µM] | EC50 (Hepatitis C virus) [µM] |
| --- | --- | --- | --- | --- |
| CN(C)CCCOc1ccc2nc(N)n(CCCN(C)C)c2c1 | 17000 | 10 | > 100 | 37 |
| Nc1nc2ccccc2n1CCCN1CCCC1 | – | 125 | – | – |
| CN(C)CCCn1c(N)nc2ccc(OCCN(C)C)cc21 | – | 8 | – | – |
| CN(C)CCCn1c(N)nc2ccc3c(c21)CC(CN(C)C)CO3 (stereo not given) | 860 | – | > 100 | 3.9 |
| CN(C)CCCn1c(N)nc2ccc3c(c21)CC(CN(C)C)O3 (stereo not given) | 1700 | – | > 100 | 1.5 |
| CCCn1c(N)nc2ccccc21 | – | > 200 | – | – |
| COc1ccc2nc(N)n(CCCN(C)C)c2c1 | – | 40 | – | – |
| COc1cccc2nc(N)n(CCCN(C)C)c12 | – | 50 | – | – |
| CN(C)CCCOc1ccc2c(c1)nc(N)n2CCCN(C)C | – | > 100 | – | – |
| CN(C)CCCOc1ccc2nc3n(c2c1)CC(CN(C)C)CN3 (stereo not given) | 3500 | – | > 100 | 29 |
| CCCCN(CCCC)CCCn1c(N)nc2ccccc21 | – | > 200 | – | – |
| CN(C)CCCn1c(N)nc2ccccc21 | > 100000 | 100 | > 100 | – |
| COc1cccc2c1nc(N)n2CCCN(C)C | – | > 200 | – | – |
| CCN(CC)CCCn1c(N)nc2ccccc21 | – | 130 | – | – |
| COc1ccc2c(c1)nc(N)n2CCCN(C)C | – | > 200 | – | – |
| Nc1nc2ccccc2n1CCCN1CCOCC1 | – | > 200 | – | – |
| CN(C)CCCOc1ccc2nc(N)[nH]c2c1 | – | > 100 | – | – |
| CN(C)CCCn1c(N)nc2ccc(OCc3ccccc3)cc21 | – | 99 | – | – |
| CN(C)CCCCOc1ccc2nc(N)n(CCCN(C)C)c2c1 | – | 7 | – | – |
| CN(C)CC1COc2ccc3nc4n(c3c2C1)CC(CN(C)C)CN4 (stereo not given) | 720 | – | > 100 | 5.4 |
| CC(C)CCOc1ccc2nc(N)n(CCCN(C)C)c2c1 | – | 48 | – | – |
| CN(C)CCCOc1ccc2ncn(CCCN(C)C)c2c1 | – | > 100 | – | – |
